The source made the active and inactive calls. The rule behind the calls is not given here.

These results are taken from ChEMBL document CHEMBL1153368, “Benzophenone-N-ethyl piperidine ether analogues--synthesis and efficacy as anti-inflammatory agent” (Bioorg Med Chem Lett, 2009).

Series [1] deals with Mus musculus. The series can be described thus: Antiinflammatory activity against carrageenan-induced inflammation in Albino mouse air ppouch model assessed as number of polymorphonuclear leukocytes infiltration at 10 mg/kg, po administered 1 hr before carrageenan challenge measured after 4 hrs by air pouch test. It is filed as functional. The method, boiled down: (§1)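 Mice housed in groups of six, food withdrawn the day before with water free. Dosing by oral gavage in 0.5% CMC, with vehicle-only controls. Air pouch made by sc injection of 1 ml air over 3 days. On day 3, 1 ml of 10 mg/ml carrageenan (heat-sterilized, held at 37 °C) injected into the pouch, 1 h after dosing. Killed 4 h later; pouch lavaged with 3 ml PBS-heparin, spun 2000 rpm 15 min 4 °C, PMNL counted by Coulter Counter; n = 6.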

Series [2] deals with Mus musculus. The experiment in a line: Toxicity in carrageenan treated Albino mouse stomach assessed as gastric ulcer at 10 mg/kg, po administered 1 hr before carrageenan challenge measured after 4 hrs by hematoxilen eosine staining. It is filed as organism-based. Also noted: dose 10 mg/kg, route oral. The following applies: in vivo. The method, boiled down: (§2)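 Mice given oral doses suspended in 0.5% CMC (vehicle controls) for the carrageenan paw edema experiment. Animals sacrificed 4 h after the paw edema experiments. Liver, stomach and kidneys removed and fixed in 10% formalin, then sections scored microscopically for kidney edema and mononuclear cell infiltration, gastritis/ulceration, and liver fatty change, acute hepatitis/spotty necrosis and cholestasis.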

The subject of series [3] is Mus musculus. The series can be described thus: Antiinflammatory activity in Albino mouse assessed as inhibition of carrageenan-induced foot paw edema at 10 mg/kg, po administered 1 hr before carrageenan challenge measured after 2 hrs. It is filed as functional. The method, boiled down:
(§3)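 Fasted mice (water free) dosed orally with suspensions in 0.5% CMC; controls received vehicle only. Right hind paw thickness measured with a dial gauge 1 h after dosing, then carrageenan-induced edema re-measured 2 h later. Effect expressed as percent inhibition of edema versus control; mean of n = 6.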

For series [4], the system named is Mus musculus. The series can be described thus: Toxicity in carrageenan treated Albino mouse liver assessed as cholestasis at 10 mg/kg, po administered 1 hr before carrageenan challenge measured after 4 hrs by hematoxilen eosine staining. The series is classed as organism-based. The following applies: in vivo. Also noted: dose 10 mg/kg, route oral. The method, boiled down:
as §2

The test system of series [5] is Mus musculus. The series can be described thus: Antiinflammatory activity in Albino mouse assessed as inhibition of carrageenan-induced foot paw edema at 100 mg/kg, po administered 1 hr before carrageenan challenge measured after 2 hrs. The series is classed as functional. The method, boiled down:
as §3

Series [6] deals with Mus musculus. The series can be described thus: Toxicity in carrageenan treated Albino mouse liver assessed as acute hepatitis at 100 mg/kg, po administered 1 hr before carrageenan challenge measured after 4 hrs by hematoxilen eosine staining. It is filed as organism-based. The following applies: in vivo. Details: dose 100 mg/kg, route oral. An outline of the steps:
as §2

Series [7] relates to Mus musculus. The series can be described thus: Antiinflammatory activity against carrageenan-induced inflammation in Albino mouse air ppouch model assessed as number of polymorphonuclear leukocytes infiltration at 100 mg/kg, po administered 1 hr before carrageenan challenge measured after 4 hrs by air pouch test. The series is classed as functional. An outline of the steps:
as §1

The test system of series [8] is Mus musculus. The experiment in a line: Toxicity in carrageenan treated Albino mouse liver assessed as cholestasis at 100 mg/kg, po administered 1 hr before carrageenan challenge measured after 4 hrs by hematoxilen eosine staining. It is filed as organism-based. Details: dose 100 mg/kg, route oral. The conditions noted are these: in vivo. An outline of the steps: as §2

The subject of series [9] is Mus musculus. The series can be described thus: Toxicity in carrageenan treated Albino mouse stomach assessed as gastric ulcer at 100 mg/kg, po administered 1 hr before carrageenan challenge measured after 4 hrs by hematoxilen eosine staining. It is filed as organism-based. Also noted: dose 100 mg/kg, route oral. The conditions noted are these: in vivo. An outline of the steps: as §2

The test system of series [10] is Mus musculus. The experiment in a line: Toxicity in carrageenan treated Albino mouse liver assessed as fatty change at 100 mg/kg, po administered 1 hr before carrageenan challenge measured after 4 hrs by hematoxilen eosine staining. The series is classed as organism-based. Details: dose 100 mg/kg, route oral. The following applies: in vivo. The method, boiled down:
as §2

Series [11] relates to Mus musculus. The series can be described thus: Toxicity in carrageenan treated Albino mouse kidney assessed as […] mononuclear lymphocytes at 100 mg/kg, po administered 1 hr before carrageenan challenge measured after 4 hrs by hematoxilen eosine staining. The following applies: in vivo. It is filed as organism-based. Details: dose 100 mg/kg, route oral. The method, boiled down:
as §2

Series [12] relates to Mus musculus. The experiment in a line: Toxicity in carrageenan treated Albino mouse kidney assessed as edema at 100 mg/kg, po administered 1 hr before carrageenan challenge measured after 4 hrs by hematoxilen eosine staining. It is filed as organism-based. Also noted: dose 100 mg/kg, route oral. The conditions noted are these: in vivo. The method, boiled down:
as §2

The species named for series [13] is Mus musculus. The series can be described thus: animal or person. The following applies: Albino, po, read-out: INH.

`COc1ccc2c(c1)c(CC(=O)O)c(C)n2C(=O)c1ccc(Cl)cc1` [INDOMETHACIN]: the Activity in the series on Mus musculus [1] is given as 68.81 ×10⁵ /cm'3; with Mus musculus [2], “Toxic”; in the series with Mus musculus [4], “Non-toxic”. Moreover, in the series with Mus musculus [3], the inhibition in vivo at 10 mg/kg is 32.1%.
Turning to `Cc1cc(C(=O)c2ccc(Br)cc2)ccc1OCCN1CCCCC1`, the inhibition in vivo at 100 mg/kg with Mus musculus [5] was 67.5%. The Activity entry in the series with Mus musculus [6] was “Non-toxic”; in the series on Mus musculus [7] it was 31.75 ×10⁵ /cm'3; in the series on Mus musculus [8], “Non-toxic”; with Mus musculus [9] it was “Non-toxic”; in the series on Mus musculus [10] it was “Non-toxic”; in the series on Mus musculus [11] it was “Non-toxic”. The Activity entry in the series on Mus musculus [12] is “Non-toxic”.
In the case of `Cc1cc(C(=O)c2ccc(Cl)cc2Cl)ccc1OCCN1CCCCC1`, the inhibition in vivo at 100 mg/kg in the series with Mus musculus [5] came to 68.7%. Further, the Activity with Mus musculus [7] was 30.15 ×10⁵ /cm'3; with Mus musculus [8], “Non-toxic”; with Mus musculus [9] it was “Non-toxic”; in the series with Mus musculus [10], “Non-toxic”; in the series with Mus musculus [11], “Non-toxic”; in the series on Mus musculus [12], “Non-toxic”.
With `Cc1cccc(C(=O)c2ccc(OCCN3CCCCC3)c(C)c2)c1`, the inhibition in vivo at 100 mg/kg in the series on Mus musculus [5] was determined as 15.4%. For the same compound, the Activity entry is “Non-toxic” in the series on Mus musculus [6], 104.76 ×10⁵ /cm'3 in the series on Mus musculus [7], “Non-toxic” in the series on Mus musculus [8] and “Non-toxic” with Mus musculus [12].
Consider `Cc1cc(C(=O)c2ccccc2)ccc1OCCN1CCCCC1`, for which the inhibition in vivo at 100 mg/kg with Mus musculus [5] came out at 22.4%. The Activity is 95.25 ×10⁵ /cm'3 in the series with Mus musculus [7], “Non-toxic” with Mus musculus [11] and “Non-toxic” in the series with Mus musculus [12].
`Cc1cc(C(=O)c2ccccc2Br)ccc1OCCN1CCCCC1`: the inhibition in vivo at 100 mg/kg in the series with Mus musculus [5] is 51.4%. In addition, the Activity result in the series on Mus musculus [6] is on record as “Non-toxic”; in the series with Mus musculus [7] it was 56.25 ×10⁵ /cm'3; in the series with Mus musculus [8], “Non-toxic”; with Mus musculus [10], “Non-toxic”; with Mus musculus [11] it was “Non-toxic”; in the series on Mus musculus [12], “Non-toxic”.
Turning to `Cc1cc(C(=O)c2ccccc2C)ccc1OCCN1CCCCC1`, the inhibition in vivo at 100 mg/kg with Mus musculus [5] turned out to be 35.6%. Further, the Activity is listed as 69.51 ×10⁵ /cm'3 with Mus musculus [7], “Non-toxic” in the series with Mus musculus [9], “Non-toxic” in the series with Mus musculus [11] and “Non-toxic” in the series on Mus musculus [12].
In the case of `Cc1ccc(C(=O)c2ccc(OCCN3CCCCC3)c(C)c2)cc1`, the inhibition entry in the series on Mus musculus [5] was “inactive”. Also, the Activity entry with Mus musculus [8], in the series on Mus musculus [9], with Mus musculus [10], with Mus musculus [11] and with Mus musculus [12] was “Non-toxic” in each case.
Regarding `COc1ccc(C(=O)c2ccc(OCCN3CCCCC3)c(C)c2)cc1`, in the series on Mus musculus [5], the inhibition in vivo at 100 mg/kg stood at 51.4%. In addition, the Activity in the series with Mus musculus [7] is on record as 56.26 ×10⁵ /cm'3; in the series with Mus musculus [8], “Non-toxic”; in the series on Mus musculus [10] it was “Non-toxic”; in the series with Mus musculus [11], “Non-toxic”; with Mus musculus [12] it was “Non-toxic”.
For the compound `Cc1cc(C(=O)c2cccc(Cl)c2)ccc1OCCN1CCCCC1`, the inhibition in vivo at 100 mg/kg in the series with Mus musculus [5] amounted to 51.4%. The Activity with Mus musculus [7] is reported as 56.26 ×10⁵ /cm'3; in the series on Mus musculus [8], “Non-toxic”; in the series on Mus musculus [9], “Non-toxic”; in the series on Mus musculus [12] it was “Non-toxic”.
Consider `Cc1cc(C(=O)c2ccc(F)cc2)ccc1OCCN1CCCCC1`, for which the inhibition in vivo at 100 mg/kg in the series with Mus musculus [5] was determined as 60.6%. Moreover, the Activity result in the series on Mus musculus [6] is given as “Non-toxic”; in the series with Mus musculus [7], 32.41 ×10⁵ /cm'3; in the series with Mus musculus [8], “Non-toxic”; in the series with Mus musculus [9], “Non-toxic”; in the series with Mus musculus [10], “Non-toxic”; in the series on Mus musculus [11], “Non-toxic”. In the series on Mus musculus [12], the Activity result is given as “Non-toxic”.
For the compound `CCCCC1C(=O)N(c2ccccc2)N(c2ccccc2)C1=O` [PHENYLBUTAZONE], in the series on Mus musculus [5], the inhibition in vivo at 100 mg/kg came out at 53.3%. In the series with Mus musculus [7], the Activity was determined as 53.28 ×10⁵ /cm'3.
With `COc1ccc2cc([C@H](C)C(=O)O)ccc2c1` [NAPROXEN], the inhibition in vivo at 30 mg/kg in the series listed under Mus musculus [13] came out at 66.9%.
